Reference: publication PMC9099118 (Clinical and Translational Science, 2022)
Entries after “also recorded” stand apart in the source; their conditions may differ.

Columns and labels:
[1] = Phase I plasma pharmacokinetics after single; format: in vivo, human; conditions: for Cmax: plasma; for T max: median; for AR (Cmin): Cmin Day 14/Cmin Day 1, mean; for Cmax, Day 1 / Cmin, Day 1: first dose; for AUCtau, Day14 / Cmax, Day 14 / Cmin, Day 14: steady-state
Summary of the method: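 Randomized, placebo-controlled, blinded study in healthy adults aged 18–65. Part A gave single inhaled doses of 0.15–15 mg; Part B gave 1, 3 or 10 mg q.d. or 15 mg b.i.d. for 14 days via a capsule dry-powder inhaler, each dose over 15 (±5) min. Serial plasma samples were taken from pre-dose to Day 15 (Part A) or Day 42 (Part B). Drug was assayed by HPLC-MS/MS (LLOQ 10 pg/mL). Accumulation ratio = Cmin Day 14/Cmin Day 1.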

[2] = Scintigraphy study: plasma PK and safety; format: in vivo, human; conditions: single 1 mg radiolabeled dose
[3] = tested on: fractional exhaled nitric oxide (FeNO); conditions: patients with mild asthma, inhaled; cited from earlier work
[4] = biological target: JAK1; conditions: cited from earlier work
[5] = Part A SAD, range across dose levels

SMILES: CN(CCC#N)C1CCN(C(=O)Cn2cc(NC(=O)c3cnn4cccnc34)c(-c3cc(Cl)ccc3OC(F)F)n2)CC1 [GDC‐0214]
- Cmax ([1]; Part A SAD, 0.15 mg single inhaled dose, mean): 0.0702 ng/mL
- T max ([1]; Part A SAD, 0.15 mg): 0.283 h
- Cmax ([1]; Part A SAD, 0.5 mg single inhaled dose, mean): 0.301 ng/mL
- AUCinf ([1]; Part A SAD, 0.5 mg, mean): 2.458 ng·h/mL
- CL/F ([1]; Part A SAD, 0.5 mg, mean): 227 L/h
- T 1/2 ([1]; Part A SAD, 0.5 mg, mean): 37.3 h
- Vz/F ([1]; Part A SAD, 0.5 mg, mean): 12264 L
- T max ([1]; Part A SAD, 0.5 mg): 0.267 h
- Cmax ([1]; Part A SAD, 1.5 mg single inhaled dose, mean): 0.763 ng/mL
- AUCinf ([1]; Part A SAD, 1.5 mg, mean): 7.32 ng·h/mL
- CL/F ([1]; Part A SAD, 1.5 mg, mean): 220 L/h
- T 1/2 ([1]; Part A SAD, 1.5 mg, mean): 38.7 h
- Vz/F ([1]; Part A SAD, 1.5 mg, mean): 12620 L
- T max ([1]; Part A SAD, 1.5 mg): 0.517 h
- Cmax ([1]; Part A SAD, 5 mg single inhaled dose, mean): 2.883 ng/mL
- AUCinf ([1]; Part A SAD, 5 mg, mean): 34.727 ng·h/mL
- CL/F ([1]; Part A SAD, 5 mg, mean): 149 L/h
- T 1/2 ([1]; Part A SAD, 5 mg, mean): 36.5 h
- Vz/F ([1]; Part A SAD, 5 mg, mean): 7744 L
- T max ([1]; Part A SAD, 5 mg): 0.458 h
- Cmax ([1]; Part A SAD, 15 mg single inhaled dose, mean): 7.27 ng/mL
- AUCinf ([1]; Part A SAD, 15 mg, mean): 96.038 ng·h/mL
- CL/F ([1]; Part A SAD, 15 mg, mean): 158 L/h
- T 1/2 ([1]; Part A SAD, 15 mg, mean): 39.7 h
- Vz/F ([1]; Part A SAD, 15 mg, mean): 9116 L
- T max ([1]; Part A SAD, 15 mg): 0.500 h
- dose proportionality of mean Cmax and AUC0-inf ([1]; Part A SAD, across cohorts): approximately dose‐proportional
- mean CL/F [1, 5]: 149 to 227 L/h
- mean apparent volume of distribution (Vz/F) [1, 5]: 7740–12,600 L
- t 1/2 ([1]; Part B MAD, 1 mg q.d. for 14 days, mean): 38.5 h
- AR (Cmin) ([1]; Part B MAD, 1 mg q.d.): 3.0
- Cmax, Day 1 ([1]; Part B MAD, 1 mg q.d., mean): 0.581 ng/mL
- Cmin, Day 1 ([1]; Part B MAD, 1 mg q.d., mean): 0.0594 ng/mL
- AUCtau, Day1 ([1]; Part B MAD, 1 mg q.d., mean): 2910 pg·h/mL
- AUCtau, Day14 ([1]; Part B MAD, 1 mg q.d., mean): 5969 pg·h/mL
- Cmax, Day 14 ([1]; Part B MAD, 1 mg q.d., mean): 810 pg/mL
- Cmin, Day 14 ([1]; Part B MAD, 1 mg q.d., mean): 0.167 ng/mL
- t 1/2 ([1]; Part B MAD, 3 mg q.d. for 14 days, mean (N 5)): 32.0 h
- AR (Cmin) ([1]; Part B MAD, 3 mg q.d.): 2.79
- Cmax, Day 1 ([1]; Part B MAD, 3 mg q.d., mean): 1.51 ng/mL
- Cmin, Day 1 ([1]; Part B MAD, 3 mg q.d., mean): 0.164 ng/mL
- AUCtau, Day1 ([1]; Part B MAD, 3 mg q.d., mean): 8080 pg·h/mL
- AUCtau, Day14 ([1]; Part B MAD, 3 mg q.d., mean): 15,794 pg.h/mL
- Cmax, Day 14 ([1]; Part B MAD, 3 mg q.d., mean): 2115 pg/mL
- Cmin, Day 14 ([1]; Part B MAD, 3 mg q.d., mean): 0.45 ng/mL
- t 1/2 ([1]; Part B MAD, 10 mg q.d. for 14 days, mean): 40.8 h
- AR (Cmin) ([1]; Part B MAD, 10 mg q.d.): 3.47
- Cmax, Day 1 ([1]; Part B MAD, 10 mg q.d., mean): 3.77 ng/mL
- Cmin, Day 1 ([1]; Part B MAD, 10 mg q.d., mean): 0.517 ng/mL
- AUCtau, Day1 ([1]; Part B MAD, 10 mg q.d., mean): 21,300 pg.h/mL
- AUCtau, Day14 ([1]; Part B MAD, 10 mg q.d., mean): 52,824 pg.h/mL
- Cmax, Day 14 ([1]; Part B MAD, 10 mg q.d., mean): 5982 pg/mL
- Cmin, Day 14 ([1]; Part B MAD, 10 mg q.d., mean): 1.78 ng/mL
- t 1/2 ([1]; Part B MAD, 15 mg b.i.d. for 14 days, mean): 56.9 h
- AR (Cmin) ([1]; Part B MAD, 15 mg b.i.d.): 2.49
- Cmax, Day 1 ([1]; Part B MAD, 15 mg b.i.d., mean): 6.08 ng/mL
- Cmin, Day 1 ([1]; Part B MAD, 15 mg b.i.d., mean): 2.09 ng/mL
- AUCtau, Day1 ([1]; Part B MAD, 15 mg b.i.d., mean): 39,500 pg.h/mL
- AUCtau, Day14 ([1]; Part B MAD, 15 mg b.i.d., mean): 79,907 pg.h/mL
- Cmax, Day 14 ([1]; Part B MAD, 15 mg b.i.d., mean): 12,423 pg/mL
- Cmin, Day 14 ([1]; Part B MAD, 15 mg b.i.d., mean): 5.26 ng/mL
- dose proportionality of Cmax and AUCtau ([1]; Part B MAD, across the three q.d. cohorts): approximately dose‐proportional
- steady-state concentrations achieved by ([1]; Part B MAD, q.d. or b.i.d. dosing): ≤ 6 days
- time of peak plasma concentrations post-dose ([1]; after inhalation, across cohorts): 15 to 30 min
- tolerability [2]: well tolerated
- fractional exhaled nitric oxide (FeNO) [3]: reduced; also recorded: dose‐dependent decreases
- plasma protein binding-corrected cellular 50% inhibitory concentration of JAK1 [4]: 97,000 pg/mL
